From ChEMBL document CHEMBL3734757, “Discovery of novel quinoline-based mTOR inhibitors via introducing intra-molecular hydrogen bonding scaffold (iMHBS): The design, synthesis and biological evaluation” (Bioorg Med Chem, 2015)
Calls of active or inactive are those of the source. The calls are words filed in the database; no cut-off is given here.

Experiments:
[1] = target: Serine/threonine-protein kinase mTOR (Homo sapiens, UniProt P42345); assay: Inhibition of mTOR (unknown origin) using ULight-4E-BP1 peptide as substrate after 1 hr by lance ultra assay
[2] = target: T1, Phosphatidylinositol 4,5-bisphosphate 3-kinase catalytic subunit alpha isoform (Homo sapiens, UniProt P42336); assay: Inhibition of PI3Kalpha (unknown origin) after 1 hr by Kinase-Glo Luminescent assay
T1 sequence (P42336 whole entry, canonical isoform): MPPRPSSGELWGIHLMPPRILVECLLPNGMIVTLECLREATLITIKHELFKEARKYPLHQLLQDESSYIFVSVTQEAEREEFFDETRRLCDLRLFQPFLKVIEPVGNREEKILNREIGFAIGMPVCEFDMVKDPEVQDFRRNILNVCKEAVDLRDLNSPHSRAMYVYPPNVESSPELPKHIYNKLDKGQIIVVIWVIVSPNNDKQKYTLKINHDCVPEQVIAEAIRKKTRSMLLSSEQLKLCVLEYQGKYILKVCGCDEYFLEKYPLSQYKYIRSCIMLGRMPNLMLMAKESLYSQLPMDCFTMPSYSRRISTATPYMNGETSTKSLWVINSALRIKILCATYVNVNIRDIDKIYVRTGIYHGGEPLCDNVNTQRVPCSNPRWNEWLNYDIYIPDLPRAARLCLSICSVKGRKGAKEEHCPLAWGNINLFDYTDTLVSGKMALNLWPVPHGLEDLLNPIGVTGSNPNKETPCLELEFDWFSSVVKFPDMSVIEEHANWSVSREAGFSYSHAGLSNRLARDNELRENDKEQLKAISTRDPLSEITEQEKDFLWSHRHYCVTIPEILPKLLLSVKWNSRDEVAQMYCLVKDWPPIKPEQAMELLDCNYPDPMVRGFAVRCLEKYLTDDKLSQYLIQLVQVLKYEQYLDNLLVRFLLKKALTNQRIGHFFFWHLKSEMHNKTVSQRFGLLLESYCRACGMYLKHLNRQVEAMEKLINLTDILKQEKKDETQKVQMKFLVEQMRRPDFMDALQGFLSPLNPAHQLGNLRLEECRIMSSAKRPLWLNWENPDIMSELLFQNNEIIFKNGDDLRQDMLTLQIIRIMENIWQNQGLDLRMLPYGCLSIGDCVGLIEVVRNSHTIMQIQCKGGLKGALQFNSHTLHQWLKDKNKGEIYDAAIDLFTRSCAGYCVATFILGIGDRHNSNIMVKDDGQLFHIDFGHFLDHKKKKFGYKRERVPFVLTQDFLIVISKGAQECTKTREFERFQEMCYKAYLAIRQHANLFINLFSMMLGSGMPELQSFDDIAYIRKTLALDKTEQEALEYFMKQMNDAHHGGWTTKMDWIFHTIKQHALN

[3] = target: T2, Phosphatidylinositol 4,5-bisphosphate 3-kinase catalytic subunit beta isoform (Homo sapiens, UniProt P42338); assay: Inhibition of PI3Kbeta (unknown origin) after 1 hr by ADP-Glo Luminescent assay
How it was run: (§1)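 Purchased PI3Kβ reaction run 1 h at room temperature. An aliquot was moved to a new plate and stopped with an equal volume of ADP-Glo reagent, equilibrated 40 min. Kinase detection reagent added, shaken 1 min, equilibrated 60 min, then luminescence read. Inhibition relative to DMSO (max) and no-enzyme (min) controls; IC50 from four-parameter Hill fit.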
Target sequence in this assay (P42338 whole entry, canonical isoform): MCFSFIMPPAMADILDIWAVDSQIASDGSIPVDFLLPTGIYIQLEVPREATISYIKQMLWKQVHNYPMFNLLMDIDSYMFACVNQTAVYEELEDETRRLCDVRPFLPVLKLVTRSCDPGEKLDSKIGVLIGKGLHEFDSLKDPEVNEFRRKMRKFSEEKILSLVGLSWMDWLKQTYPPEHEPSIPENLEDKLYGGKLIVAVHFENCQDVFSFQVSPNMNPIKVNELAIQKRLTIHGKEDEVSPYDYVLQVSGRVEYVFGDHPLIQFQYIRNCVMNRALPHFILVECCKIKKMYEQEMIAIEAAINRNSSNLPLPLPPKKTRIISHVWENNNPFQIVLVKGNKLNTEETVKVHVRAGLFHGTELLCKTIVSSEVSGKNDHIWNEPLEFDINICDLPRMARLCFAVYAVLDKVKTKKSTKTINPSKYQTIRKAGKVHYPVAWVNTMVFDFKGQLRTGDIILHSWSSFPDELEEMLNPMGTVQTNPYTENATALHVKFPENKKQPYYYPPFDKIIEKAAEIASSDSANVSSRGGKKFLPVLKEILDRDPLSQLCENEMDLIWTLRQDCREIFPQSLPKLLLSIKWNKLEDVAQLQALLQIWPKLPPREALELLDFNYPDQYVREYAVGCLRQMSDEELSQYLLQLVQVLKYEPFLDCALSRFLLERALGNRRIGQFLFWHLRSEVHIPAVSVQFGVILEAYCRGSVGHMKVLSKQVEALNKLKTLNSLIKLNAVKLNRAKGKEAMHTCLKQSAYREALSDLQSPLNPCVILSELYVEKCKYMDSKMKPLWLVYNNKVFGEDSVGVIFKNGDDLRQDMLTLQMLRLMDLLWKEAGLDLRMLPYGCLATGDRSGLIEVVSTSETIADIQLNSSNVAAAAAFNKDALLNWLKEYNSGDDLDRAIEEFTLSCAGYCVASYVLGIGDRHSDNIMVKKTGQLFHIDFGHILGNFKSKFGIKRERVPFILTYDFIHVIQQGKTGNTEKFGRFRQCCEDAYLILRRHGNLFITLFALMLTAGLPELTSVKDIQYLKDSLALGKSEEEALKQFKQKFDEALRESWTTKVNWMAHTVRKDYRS

[4] = target: T3, Phosphatidylinositol 4,5-bisphosphate 3-kinase catalytic subunit gamma isoform (Homo sapiens, UniProt P48736); assay: Inhibition of PI3Kgamma (unknown origin) after 1 hr by ADP-Glo Luminescent assay
Target sequence in this assay (P48736 whole entry, canonical isoform): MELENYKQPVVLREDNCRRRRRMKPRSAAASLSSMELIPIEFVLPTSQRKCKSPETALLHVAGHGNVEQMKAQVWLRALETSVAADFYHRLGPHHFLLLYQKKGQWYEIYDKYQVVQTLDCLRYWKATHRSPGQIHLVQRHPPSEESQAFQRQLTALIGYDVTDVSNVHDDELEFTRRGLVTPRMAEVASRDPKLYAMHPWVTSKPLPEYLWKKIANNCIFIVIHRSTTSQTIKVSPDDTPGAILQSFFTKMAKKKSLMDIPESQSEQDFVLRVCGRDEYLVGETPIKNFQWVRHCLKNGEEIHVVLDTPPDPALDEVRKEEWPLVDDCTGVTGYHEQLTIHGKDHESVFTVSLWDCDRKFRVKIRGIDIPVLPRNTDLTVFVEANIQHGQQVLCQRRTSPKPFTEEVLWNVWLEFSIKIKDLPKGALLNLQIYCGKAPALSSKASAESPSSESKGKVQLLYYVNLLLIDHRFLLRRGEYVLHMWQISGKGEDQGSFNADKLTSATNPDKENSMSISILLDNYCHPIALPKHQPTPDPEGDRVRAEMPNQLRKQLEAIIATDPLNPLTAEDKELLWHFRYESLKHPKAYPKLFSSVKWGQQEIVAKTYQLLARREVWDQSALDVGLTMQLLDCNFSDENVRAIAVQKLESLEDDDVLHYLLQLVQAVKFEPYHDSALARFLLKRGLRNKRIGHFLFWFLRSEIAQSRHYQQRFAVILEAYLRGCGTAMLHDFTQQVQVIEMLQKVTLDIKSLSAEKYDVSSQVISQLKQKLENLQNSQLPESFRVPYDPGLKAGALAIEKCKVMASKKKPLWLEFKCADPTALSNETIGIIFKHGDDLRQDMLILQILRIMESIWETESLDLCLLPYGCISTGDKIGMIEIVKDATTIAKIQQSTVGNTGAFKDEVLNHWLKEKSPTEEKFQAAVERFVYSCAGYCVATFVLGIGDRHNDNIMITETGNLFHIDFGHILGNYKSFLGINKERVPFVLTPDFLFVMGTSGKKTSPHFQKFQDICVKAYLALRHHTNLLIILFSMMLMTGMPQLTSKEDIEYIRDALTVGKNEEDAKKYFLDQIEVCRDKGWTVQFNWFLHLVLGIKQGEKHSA

[5] = target: T4, Phosphatidylinositol 4,5-bisphosphate 3-kinase catalytic subunit delta isoform (Homo sapiens, UniProt O00329); assay: Inhibition of PI3Kdelta (unknown origin) after 1 hr by ADP-Glo Luminescent assay
T4 sequence (O00329 whole entry): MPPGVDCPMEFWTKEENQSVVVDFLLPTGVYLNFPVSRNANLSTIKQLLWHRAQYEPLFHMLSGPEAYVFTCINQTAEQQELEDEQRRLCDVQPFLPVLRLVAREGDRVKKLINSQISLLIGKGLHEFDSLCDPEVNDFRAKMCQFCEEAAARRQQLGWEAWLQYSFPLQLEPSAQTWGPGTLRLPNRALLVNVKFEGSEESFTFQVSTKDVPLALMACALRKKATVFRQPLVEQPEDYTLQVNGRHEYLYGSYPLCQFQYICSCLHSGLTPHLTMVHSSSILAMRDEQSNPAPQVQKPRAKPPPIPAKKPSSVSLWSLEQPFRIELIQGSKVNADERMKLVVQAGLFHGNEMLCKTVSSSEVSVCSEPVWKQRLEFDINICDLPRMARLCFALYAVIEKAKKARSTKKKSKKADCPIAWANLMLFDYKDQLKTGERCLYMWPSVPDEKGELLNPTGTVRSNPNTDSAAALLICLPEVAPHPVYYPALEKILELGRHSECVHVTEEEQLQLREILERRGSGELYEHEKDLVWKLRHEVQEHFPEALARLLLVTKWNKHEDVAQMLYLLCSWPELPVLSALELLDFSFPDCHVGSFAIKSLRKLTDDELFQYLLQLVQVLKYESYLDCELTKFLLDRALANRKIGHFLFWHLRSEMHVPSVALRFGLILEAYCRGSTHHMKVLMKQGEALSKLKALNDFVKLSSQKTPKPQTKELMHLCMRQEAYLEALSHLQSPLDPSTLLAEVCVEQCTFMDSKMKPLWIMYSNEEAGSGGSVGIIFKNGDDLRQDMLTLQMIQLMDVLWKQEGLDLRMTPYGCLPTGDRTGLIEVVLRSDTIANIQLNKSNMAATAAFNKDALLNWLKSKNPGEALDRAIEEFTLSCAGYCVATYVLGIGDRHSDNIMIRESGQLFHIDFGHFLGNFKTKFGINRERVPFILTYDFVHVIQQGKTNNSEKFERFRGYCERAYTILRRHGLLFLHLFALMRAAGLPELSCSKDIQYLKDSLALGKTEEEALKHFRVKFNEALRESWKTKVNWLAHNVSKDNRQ

MCF7 [6] = assay: Inhibition of mTORC1/2 in human MCF7 cells assessed as downregulation of pAKT(Ser473) and pS6(Ser235) at 0.5 uM after 2 hrs by Western blot analysis; type: cell-based
cells [7] = settings: Homo sapiens, HCT-116, 72 h
cells [8] = settings: Homo sapiens, PC-3, 72 h
MCF7 [9] = assay: cells; settings: Homo sapiens, MCF7, 72 h
MCF7 [10] = assay: Inhibition of mTORC2 in human MCF7 cells assessed as downregulation of pAKT(Ser473) at 0.1 uM after 2 hrs by Western blot analysis
MCF7 [11] = assay: Inhibition of mTORC2 in human MCF7 cells assessed as downregulation of pAKT(Ser473) at 0.5 uM after 2 hrs by Western blot analysis; type: cell-based
mTORC1 (Homo sapiens) = mTORC1 (Homo sapiens) (UniProt P42345+Q8N122+Q9BVC4); settings: MCF7, 0.5 uM
Chain of mTORC1 (Homo sapiens) (Q8N122 whole entry, looked up, other chains not shown, canonical isoform): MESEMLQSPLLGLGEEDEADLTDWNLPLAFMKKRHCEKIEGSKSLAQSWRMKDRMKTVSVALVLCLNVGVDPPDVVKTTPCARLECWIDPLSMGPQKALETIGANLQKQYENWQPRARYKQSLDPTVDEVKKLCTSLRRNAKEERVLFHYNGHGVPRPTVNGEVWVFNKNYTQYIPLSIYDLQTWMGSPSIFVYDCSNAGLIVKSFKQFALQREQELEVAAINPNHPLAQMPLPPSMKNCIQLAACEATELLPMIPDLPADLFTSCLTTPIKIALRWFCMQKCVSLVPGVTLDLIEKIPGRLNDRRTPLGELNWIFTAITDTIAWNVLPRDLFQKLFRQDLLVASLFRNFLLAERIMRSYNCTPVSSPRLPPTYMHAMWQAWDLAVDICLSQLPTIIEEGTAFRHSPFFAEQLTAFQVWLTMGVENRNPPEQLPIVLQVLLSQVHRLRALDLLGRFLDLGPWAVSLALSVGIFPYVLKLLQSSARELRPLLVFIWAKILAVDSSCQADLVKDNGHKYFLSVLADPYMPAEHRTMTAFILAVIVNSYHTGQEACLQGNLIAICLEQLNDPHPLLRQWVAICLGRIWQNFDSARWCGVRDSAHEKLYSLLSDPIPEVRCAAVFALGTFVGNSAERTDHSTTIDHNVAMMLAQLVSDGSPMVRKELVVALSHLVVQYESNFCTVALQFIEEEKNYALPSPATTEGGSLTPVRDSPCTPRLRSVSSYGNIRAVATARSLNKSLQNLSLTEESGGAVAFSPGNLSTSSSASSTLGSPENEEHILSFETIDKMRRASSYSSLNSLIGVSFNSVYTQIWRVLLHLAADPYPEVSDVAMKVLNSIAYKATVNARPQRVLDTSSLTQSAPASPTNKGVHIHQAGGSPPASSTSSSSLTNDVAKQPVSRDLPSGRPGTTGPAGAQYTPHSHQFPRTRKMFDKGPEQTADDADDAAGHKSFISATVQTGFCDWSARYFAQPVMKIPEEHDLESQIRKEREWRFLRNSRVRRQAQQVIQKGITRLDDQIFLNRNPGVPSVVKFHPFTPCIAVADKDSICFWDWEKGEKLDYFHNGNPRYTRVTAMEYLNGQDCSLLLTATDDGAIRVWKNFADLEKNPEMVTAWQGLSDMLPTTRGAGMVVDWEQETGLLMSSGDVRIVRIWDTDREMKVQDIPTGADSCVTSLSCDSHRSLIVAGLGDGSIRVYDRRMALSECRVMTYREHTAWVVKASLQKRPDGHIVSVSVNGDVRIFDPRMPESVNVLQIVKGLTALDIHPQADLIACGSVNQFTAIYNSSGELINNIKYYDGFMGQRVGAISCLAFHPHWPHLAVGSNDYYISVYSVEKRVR
Chain of mTORC1 (Homo sapiens) (Q9BVC4 whole entry, looked up, other chains not shown, canonical isoform): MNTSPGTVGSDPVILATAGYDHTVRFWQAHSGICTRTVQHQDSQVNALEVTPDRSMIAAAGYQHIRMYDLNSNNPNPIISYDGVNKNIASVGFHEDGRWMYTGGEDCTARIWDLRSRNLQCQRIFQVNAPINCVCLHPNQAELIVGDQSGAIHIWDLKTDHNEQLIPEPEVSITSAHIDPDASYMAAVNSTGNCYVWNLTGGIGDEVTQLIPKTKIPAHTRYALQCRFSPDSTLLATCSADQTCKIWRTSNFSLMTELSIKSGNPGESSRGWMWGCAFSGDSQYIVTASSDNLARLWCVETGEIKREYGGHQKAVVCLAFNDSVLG

[12] = target: T1, Phosphatidylinositol 4,5-bisphosphate 3-kinase catalytic subunit alpha isoform; assay: Inhibition of PI3Kalpha (unknown origin) at 1 uM after 1 hr by Kinase-Glo Luminescent assay
How it was run: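 Purchased PI3Kα in buffer of 50 mM HEPES pH 7.5, 3 mM MgCl2, 1 mM EDTA, 100 mM NaCl, 0.03% CHAPS, 2 mM DTT; substrate PIP2 plus ATP. Reaction 1 h at room temperature, stopped with Kinase-Glo reagent, 15 min equilibration, luminescence read. Percent inhibition from no-enzyme and DMSO controls; IC50 from four-parameter Hill fit.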

[13] = target: T2, Phosphatidylinositol 4,5-bisphosphate 3-kinase catalytic subunit beta isoform; assay: Inhibition of PI3Kbeta (unknown origin) at 1 uM after 1 hr by ADP-Glo Luminescent assay; how it was run: as §1
Target sequence in this assay (P42338 whole entry, looked up, canonical isoform): as the sequence (P42338 whole entry, canonical isoform) above

[14] = target: T3, Phosphatidylinositol 4,5-bisphosphate 3-kinase catalytic subunit gamma isoform; assay: Inhibition of PI3Kgamma (unknown origin) at 1 uM after 1 hr by ADP-Glo Luminescent assay
Target sequence in this assay (P48736 whole entry, looked up, canonical isoform): as the sequence (P48736 whole entry, canonical isoform) above

[15] = target: T5, Phosphatidylinositol 4,5-bisphosphate 3-kinase catalytic subunit delta isoform (Homo sapiens) (UniProt O00329); assay: Inhibition of PI3Kdelta (unknown origin) at 1 uM after 1 hr by ADP-Glo Luminescent assay
T5 sequence (whole entry): T4 sequence (O00329 whole entry)

[16] = Metabolic stability in simulated gastric fluid after 45 mins; type: ADME; settings: simulated gi fluid, 0.75 h
[17] = Metabolic stability in simulated intestinal fluid after 45 mins; type: ADME; settings: simulated gi fluid, 0.75 h
[18] = Metabolic stability in rat liver microsomes after 30 mins; type: ADME; settings: read-out: Stability
[19] = Metabolic stability in human liver microsomes after 30 mins; type: ADME; settings: read-out: Stability
[20] = Metabolic stability in human liver microsomes after 60 mins; type: ADME; settings: read-out: Stability

Compound | IC50 (cells [7]) [µM] | IC50 (cells [8]) [µM] | IC50 (MCF7 [9]) [µM] | further results
CC(=O)N1CCN(c2ccc(Nc3c(C(N)=O)cnc4ccc(-c5cnc6ccccc6c5)cc34)cc2C(F)(F)F)CC1 | 1.29 | 3.9 | 0.44 | IC50 [1]: 0.031 µM; IC50 [2]: 2.43 µM; IC50 [3]: > 5 µM; IC50 [4]: 0.939 µM; IC50 [5]: > 5 µM; inhibition (MCF7 [6]): Active; inhibition (MCF7 [10]): Active
Cn1c(=O)n(-c2ccc(C(C)(C)C#N)cc2)c2c3cc(-c4cnc5ccccc5c4)ccc3ncc21 [DACTOLISIB] | 0.2 | 0.21 | 0.05 | 
CC(C)(C#N)c1ccc(Nc2c(C(N)=O)cnc3ccc(-c4ccc(N)nc4)cc23)cc1 | 0.67 | 0.83 | 0.52 | 
CO[C@H]1C[C@@H]2CC[C@@H](C)[C@@](O)(O2)C(=O)C(=O)N2CCCC[C@H]2C(=O)O[C@H]([C@H](C)C[C@@H]2CC[C@@H](O)[C@H](OC)C2)CC(=O)[C@H](C)/C=C(\C)[C@@H](O)[C@@H](OC)C(=O)[C@H](C)C[C@H](C)/C=C/C=C/C=C/1C |  |  |  | inhibition (MCF7 [11]): inactive; inhibition (mTORC1 (Homo sapiens)): Active
COc1ccc(-c2ccc3ncc(C(N)=O)c(Nc4ccc(C(C)(C)C#N)cc4)c3c2)cn1 | 2.57 | 1.66 | 1.58 | 
NC(=O)c1cnc2ccc(-c3cnc4ccccc4c3)cc2c1Nc1cccc(C(F)(F)F)c1 | 3.17 | 6.39 | 0.6 | 
NC(=O)c1cnc2ccc(-c3ccc(N)nc3)cc2c1Nc1cccc(C(F)(F)F)c1 | 1.83 | 1.08 | 0.41 | 
Cl.NC(=O)c1cnc2ccc(-c3cnc4ccccc4c3)cc2c1Nc1ccc(N2CCNCC2)c(C(F)(F)F)c1 | 0.46 | 0.61 | 0.24 | inhibition [12]: 32.3%; inhibition [13]: 1%; inhibition [14]: 6.7%; inhibition [15]: 16.7%; Stability [16]: Stable; Stability [17]: Stable; remaining at 0.5 h [18]: 50%; remaining at 0.5 h [19]: 80%; remaining at 1 h [20]: 73%
CC(C)(C#N)c1ccc(Nc2c(C(N)=O)cnc3ccc(-c4cnc5ccccc5c4)cc23)cc1 | 4.56 | 2.82 | 0.95 | IC50 [1]: 0.033 µM; inhibition [12]: 26.9%; inhibition [13]: 10.3%; inhibition [14]: -2.4%
CNC(=O)c1cnc2ccc(-c3cnc4ccccc4c3)cc2c1Nc1ccc(C(C)(C)C#N)cc1 | 8.73 | 7.12 | 1.3 | 
CS(=O)(=O)N1CCN(c2ccc(Nc3c(C(N)=O)cnc4ccc(-c5cnc6ccccc6c5)cc34)cc2C(F)(F)F)CC1 | 1 | 3.73 | 0.36 | 
CNC(=O)c1cnc2ccc(-c3ccc(N)nc3)cc2c1Nc1ccc(C(C)(C)C#N)cc1 | 4.66 | 1.74 | 0.49 | 
Cn1nccc1-c1ccc2ncc(C(N)=O)c(Nc3ccc(C(C)(C)C#N)cc3)c2c1 | 17.3 | > 50 | 1.25 | 
Cn1nccc1-c1ccc2ncc(C(N)=O)c(Nc3ccc(N4CCN(S(C)(=O)=O)CC4)c(C(F)(F)F)c3)c2c1 | 14.7 | 7.08 | 2.69 | 
CCC(=O)N1CCN(c2ccc(Nc3c(C(N)=O)cnc4ccc(-c5ccc(N)nc5)cc34)cc2C(F)(F)F)CC1 | 2.4 | 1.46 | 0.57 | 
CN1CCN(CC(=O)N2CCN(c3ccc(Nc4c(C(N)=O)cnc5ccc(-c6cnc7ccccc7c6)cc45)cc3C(F)(F)F)CC2)CC1 | 0.97 | 0.99 | 0.44 | 
O=C(NC1CC1)c1cnc2ccc(-c3cnc4ccccc4c3)cc2c1Nc1ccc(N2CCNCC2)c(C(F)(F)F)c1 |  |  |  | IC50 [1]: > 3 µM
COc1ccc(-c2ccc3ncc(C(N)=O)c(Nc4ccc(N5CCNCC5)c(C(F)(F)F)c4)c3c2)cn1 | 2.05 | 0.99 | 0.78 | 
